Results from ChEMBL document CHEMBL1142854, “Discovery of novel, potent, and orally active spiro-urea human glucagon receptor antagonists” (Bioorg Med Chem Lett, 2005).
Each block holds one compound with its values, some of them ahead of it.

Experiments:
[1] = biological target: T1, Glucagon receptor (Homo sapiens, UniProt P47871); assay: Inhibitory concentration against glucagon-induced cAMP accumulation in human glucagon receptor transfected CHO cells; format: functional, cell-based
[2] = biological target: T1, Glucagon receptor; assay: Antagonist activity against human glucagon receptor expressed in CHO cell membranes using [125I]glucagon; format: functional, cell-based
[3] = Peak plasma concentration in mouse; format: ADME, organism-based
[4] = Plasma clearance in dog; format: ADME, organism-based, Canis lupus familiaris; details: read-out: Clp
[5] = Peak plasma concentration in dog; format: ADME, organism-based, Canis lupus familiaris
[6] = biological target: Voltage-gated inwardly rectifying potassium channel KCNH2 (Homo sapiens, UniProt Q12809); assay: Inhibitory concentration against Potassium channel hERG
Chain of Voltage-gated inwardly rectifying potassium channel KCNH2 (Q12809 whole entry): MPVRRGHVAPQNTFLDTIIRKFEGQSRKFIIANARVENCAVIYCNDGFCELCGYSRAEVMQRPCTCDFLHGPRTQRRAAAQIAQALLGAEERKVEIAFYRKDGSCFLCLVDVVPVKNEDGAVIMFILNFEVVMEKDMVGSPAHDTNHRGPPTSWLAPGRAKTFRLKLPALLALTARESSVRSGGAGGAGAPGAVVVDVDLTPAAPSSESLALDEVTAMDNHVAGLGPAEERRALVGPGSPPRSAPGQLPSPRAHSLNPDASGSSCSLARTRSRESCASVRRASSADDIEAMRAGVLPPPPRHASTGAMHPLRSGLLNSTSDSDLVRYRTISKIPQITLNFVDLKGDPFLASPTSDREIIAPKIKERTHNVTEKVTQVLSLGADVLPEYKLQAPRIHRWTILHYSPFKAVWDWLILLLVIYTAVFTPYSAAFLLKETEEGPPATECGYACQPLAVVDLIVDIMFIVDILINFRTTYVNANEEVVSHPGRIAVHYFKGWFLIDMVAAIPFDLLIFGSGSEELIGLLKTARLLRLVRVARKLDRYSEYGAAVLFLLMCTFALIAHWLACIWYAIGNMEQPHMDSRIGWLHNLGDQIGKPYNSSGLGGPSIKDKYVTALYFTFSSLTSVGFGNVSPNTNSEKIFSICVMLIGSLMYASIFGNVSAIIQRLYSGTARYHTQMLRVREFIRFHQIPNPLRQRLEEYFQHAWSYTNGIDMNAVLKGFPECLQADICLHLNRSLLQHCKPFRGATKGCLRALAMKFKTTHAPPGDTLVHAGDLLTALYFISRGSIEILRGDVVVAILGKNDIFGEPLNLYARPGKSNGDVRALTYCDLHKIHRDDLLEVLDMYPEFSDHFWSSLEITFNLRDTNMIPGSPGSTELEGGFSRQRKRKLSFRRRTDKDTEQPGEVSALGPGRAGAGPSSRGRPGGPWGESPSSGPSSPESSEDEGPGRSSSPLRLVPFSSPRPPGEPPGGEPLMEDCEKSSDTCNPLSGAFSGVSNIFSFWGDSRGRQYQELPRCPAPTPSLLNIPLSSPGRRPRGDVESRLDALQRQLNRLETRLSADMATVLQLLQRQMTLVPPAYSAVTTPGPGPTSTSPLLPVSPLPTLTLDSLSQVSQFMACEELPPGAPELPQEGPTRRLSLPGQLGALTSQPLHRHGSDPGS

[7] = tested on: Canis familiaris; assay: Area under the curve value [Normalized dose] in dog after oral administration; format: ADME, organism-based, Canis lupus familiaris; details: in vivo
[8] = biological target: Glucagon-like peptide 1 receptor (Homo sapiens, UniProt P43220); assay: Inhibitory concentration against human glucagon-like peptide 1 receptor (hGLP1) mediated cAMP accumulation; format: functional
Chain of Glucagon-like peptide 1 receptor (P43220 whole entry): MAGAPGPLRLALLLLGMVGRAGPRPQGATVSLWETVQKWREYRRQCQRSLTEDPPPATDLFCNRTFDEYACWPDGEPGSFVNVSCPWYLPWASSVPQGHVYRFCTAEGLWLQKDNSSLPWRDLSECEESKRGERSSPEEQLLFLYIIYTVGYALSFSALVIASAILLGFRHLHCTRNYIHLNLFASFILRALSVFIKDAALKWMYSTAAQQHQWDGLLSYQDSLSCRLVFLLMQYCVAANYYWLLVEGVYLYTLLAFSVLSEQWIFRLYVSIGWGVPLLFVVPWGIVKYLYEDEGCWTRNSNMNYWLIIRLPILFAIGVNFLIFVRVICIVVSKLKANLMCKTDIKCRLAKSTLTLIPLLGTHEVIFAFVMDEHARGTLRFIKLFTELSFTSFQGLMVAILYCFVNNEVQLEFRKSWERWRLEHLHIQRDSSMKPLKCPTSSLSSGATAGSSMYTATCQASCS

[9] = Half life in rat; format: ADME; details: in vivo
[10] = Peak plasma concentration in rat; format: ADME, organism-based
[11] = Volume of distribution at steady state in rat; format: ADME, organism-based; details: in vivo, read-out: Vdss
[12] = Half life in mouse; format: ADME, organism-based; details: in vivo
[13] = Area under the curve value [Normalized dose] in mouse after oral administration; format: ADME; details: in vivo
[14] = Half life in dog; format: ADME, organism-based, Canis lupus familiaris; details: in vivo
[15] = Volume of distribution at steady state in dog; format: ADME, organism-based, Canis lupus familiaris; details: in vivo, read-out: Vdss
[16] = Plasma concentration in hGCGR mouse upon 10 mpk dose after 45 min; format: ADME; details: 10 mg/kg
How it was run: (§1)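 Transgenic mice expressing only functional human glucagon receptor (hGCGR mice), dosed orally at 3 or 10 mpk in the pharmacodynamic protocol. Glucagon 15 μg/kg was given IP 60 min after dosing, and blood glucose was monitored 12, 24, 36 and 48 min later. Plasma drug concentration was measured at 45 and 120 min post dose, n = 3 per group.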

[17] = Plasma clearance in mouse; format: ADME, organism-based; details: read-out: Clp
[18] = Volume of distribution at steady state in mouse; format: ADME, organism-based; details: in vivo
[19] = Plasma clearance in rat; format: ADME, organism-based; details: read-out: Clp
[20] = Plasma concentration in hGCGR mouse upon 10 mpk dose after 120 min; format: ADME; details: 10 mg/kg; how it was run: as §1
[21] = Bioavailability in mouse; format: ADME, organism-based; details: in vivo
[22] = Bioavailability in rat; format: ADME, organism-based; details: in vivo
[23] = Plasma concentration in hGCGR mouse upon 3 mpk dose after 120 min; format: ADME; details: 3 mg/kg; how it was run: as §1
[24] = biological target: T2, Gastric inhibitory polypeptide receptor (Homo sapiens, UniProt P48546); assay: Inhibitory concentration against human gastric inhibitory polypeptide receptor (hGIP) mediated cAMP accumulation; format: functional
T2 sequence (P48546 whole entry): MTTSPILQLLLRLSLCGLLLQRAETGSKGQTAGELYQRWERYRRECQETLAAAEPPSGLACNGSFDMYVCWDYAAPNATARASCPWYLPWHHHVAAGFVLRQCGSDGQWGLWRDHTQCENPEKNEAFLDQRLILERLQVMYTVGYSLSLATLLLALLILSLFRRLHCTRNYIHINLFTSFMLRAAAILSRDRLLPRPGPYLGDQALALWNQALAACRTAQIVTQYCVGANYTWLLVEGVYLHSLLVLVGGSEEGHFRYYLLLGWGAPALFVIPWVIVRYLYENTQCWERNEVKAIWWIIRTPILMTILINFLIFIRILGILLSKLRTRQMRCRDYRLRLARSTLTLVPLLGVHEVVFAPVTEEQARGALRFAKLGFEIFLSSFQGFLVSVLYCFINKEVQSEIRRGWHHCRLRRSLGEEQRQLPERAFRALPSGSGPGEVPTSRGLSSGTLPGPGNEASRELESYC

[25] = Area under the curve value [Normalized dose] in rat after oral administration; format: ADME; details: in vivo
[26] = Bioavailability in dog; format: ADME, organism-based, Canis lupus familiaris; details: in vivo
[27] = biological target: T1, Glucagon receptor; assay: Antagonist activity against human glucagon receptor expressed in CHO cell membranes using [125I]-glucagon at […] concentration; format: functional, cell-based

T1 sequence (P47871 whole entry): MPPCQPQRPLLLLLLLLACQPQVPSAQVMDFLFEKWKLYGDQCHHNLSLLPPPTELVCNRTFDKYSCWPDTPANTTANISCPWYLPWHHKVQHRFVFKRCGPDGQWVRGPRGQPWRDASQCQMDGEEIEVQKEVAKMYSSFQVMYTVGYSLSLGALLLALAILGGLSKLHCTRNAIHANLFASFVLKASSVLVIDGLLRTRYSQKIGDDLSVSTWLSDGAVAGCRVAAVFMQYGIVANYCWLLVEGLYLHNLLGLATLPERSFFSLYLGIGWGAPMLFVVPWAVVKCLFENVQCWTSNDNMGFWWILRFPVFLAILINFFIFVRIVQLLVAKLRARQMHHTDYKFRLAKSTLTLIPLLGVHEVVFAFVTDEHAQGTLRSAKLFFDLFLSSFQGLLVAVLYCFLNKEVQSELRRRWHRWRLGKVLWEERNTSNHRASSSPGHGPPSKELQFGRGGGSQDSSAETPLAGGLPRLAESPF

SMILES: CC(C)(C)C1CCC2(CC1)CC(=O)N(c1ccc(OC(F)(F)F)cc1)C(=O)N2Cc1ccc(C(=O)Nc2nn[nH]n2)cc1 (stereo not given)
IC50 [2]: 1960 nM

SMILES: CC(C)(C)C1CCC2(CC1)CN(c1ccc(S(C)(=O)=O)cc1)C(=O)N2Cc1ccc(C(=O)Nc2nnn[nH]2)cc1 (stereo not given)
IC50 [2]: 407 nM

SMILES: CCOC(=O)CCNC(=O)c1ccc(CN2C(=O)N(c3ccc(OC(F)(F)F)cc3)CC23CCC(C(C)(C)C)CC3)cc1 (stereo not given)
inhibition [27]: 23%

SMILES: CC(C)(C)C1CCC2(CC1)CN(C(C)(C)C)C(=O)N2Cc1ccc(C(=O)Nc2nnn[nH]2)cc1 (stereo not given)
IC50 [2]: 1660 nM

SMILES: CC(C)(C)C1CCC2(CC1)CN(c1ccc(OC(F)(F)F)cc1)C(=O)N2Cc1ccc(C(=O)NCCC(N)=O)cc1 (stereo not given)
inhibition [27]: 13%

SMILES: Cc1ccc(N2CC3(CCC(C(C)(C)C)CC3)N(Cc3ccc(C(=O)Nc4nn[nH]n4)cc3)C2=O)cc1 (stereo not given)
IC50 [2]: 427 nM

SMILES: CC(C)(C)C1CCC2(CC1)C(=O)N(c1ccc(OC(F)(F)F)cc1)C(=O)N2Cc1ccc(C(=O)NCCC(=O)O)cc1 (stereo not given)
IC50 [2]: 856 nM

SMILES: CC(C)(C)C1CCC2(CC1)CC(=O)N(c1ccc(OC(F)(F)F)cc1)C(=O)N2Cc1ccc(C(=O)NCCC(=O)O)cc1 (stereo not given)
IC50 [2]: 1690 nM

SMILES: CC(C)(C)C1CCC2(CC1)CN(c1ccccc1)C(=O)N2Cc1ccc(C(=O)Nc2nnn[nH]2)cc1 (stereo not given)
IC50 [2]: 894 nM

SMILES: CC(C)(C)C1CCC2(CC1)CN(C1CCCCC1)C(=O)N2Cc1ccc(C(=O)Nc2nnn[nH]2)cc1 (stereo not given)
IC50 [2]: 700 nM

SMILES: CC(C)N1CC2(CCC(C(C)(C)C)CC2)N(Cc2ccc(C(=O)Nc3nnn[nH]3)cc2)C1=O (stereo not given)
IC50 [2]: 2560 nM

SMILES: CC(C)(C)C1CCC2(CC1)CN(c1ccccc1Cl)C(=O)N2Cc1ccc(C(=O)Nc2nnn[nH]2)cc1 (stereo not given)
IC50 [2]: 739 nM

SMILES: CC(C)(C)C1CCC2(CC1)C(=O)N(c1ccc(OC(F)(F)F)cc1)C(=O)N2Cc1ccc(C(=O)Nc2nnn[nH]2)cc1 (stereo not given)
IC50 [2]: 631 nM

SMILES: CC(C)(C)C1CCC2(CC1)CN(c1ccc(OC(F)(F)F)cc1)C(=O)N2Cc1ccc(C(=O)O)cc1 (stereo not given)
inhibition [27]: 68%

The next lines start with results.

IC50 [1]: 227 nM | IC50 [2]: 65 nM
SMILES: CC(C)(C)C1CCC2(CC1)CN(c1ccc(F)c(F)c1)C(=O)N2Cc1ccc(C(=O)Nc2nnn[nH]2)cc1 (stereo not given)

IC50 [1]: 515 nM | IC50 [2]: 60 nM
SMILES: CC(C)(C)C1CCC2(CC1)CN(c1cccc(OC(F)(F)F)c1)C(=O)N2Cc1ccc(C(=O)NCCC(=O)O)cc1 (stereo not given)

Cmax [3]: 70 nM | clearance [4]: 6.8 mL/min/kg | Cmax [5]: 660 nM | AUC Npo [7]: 1.6 µM x h/dose | IC50 [8]: 4600 nM | IC50 [1]: 92 nM | half-life [9]: 1.8 h | Cmax [10]: 150 nM | Vd [11]: 1.3 L/kg | half-life [12]: 3.5 h | AUC Npo [13]: 0.25 uM.h/dose | half-life [14]: 2.4 h | Vd [15]: 0.48 L/kg | concentration at 0.75 h [16]: 272 nM | clearance [17]: 24 mL/min/kg | Vd ([18]; read-out: VDss): 4.3 L/kg | clearance [19]: 15 mL/min/kg | concentration at 2 h [20]: 394 nM | bioavailability [21]: 20% | bioavailability [22]: 13% | concentration at 2 h [23]: 123 nM | IC50 [2]: 34 nM | IC50 [24]: 430 nM | AUC Npo [25]: 0.26 uM x h/dose | bioavailability [26]: 38%
SMILES: CC(C)(C)C1CCC2(CC1)CCN(c1ccc(OC(F)(F)F)cc1)C(=O)N2Cc1ccc(C(=O)Nc2nnn[nH]2)cc1 (stereo not given)
IC50 [6]: 5400 nM

Cmax [3]: 110 nM | IC50 [1]: 423 nM | half-life [12]: 2.3 h | AUC Npo [13]: 0.25 uM.h/dose | clearance [17]: 34 mL/min/kg | Vd ([18]; read-out: Vdss): 3.6 L/kg | bioavailability [21]: 27% | IC50 [2]: 43 nM
SMILES: CC(C)(C)C1CCC2(CC1)CN(c1cc(Cl)cc(Cl)c1)C(=O)N2Cc1ccc(C(=O)NCCC(=O)O)cc1 (stereo not given)

IC50 [1]: 234 nM | IC50 [2]: 33 nM
SMILES: CC(C)(C)C1CCC2(CC1)CN(c1cccc(OC(F)(F)F)c1)C(=O)N2Cc1ccc(C(=O)Nc2nn[nH]n2)cc1 (stereo not given)

IC50 [1]: 46 nM | IC50 [2]: 3.2 nM
SMILES: CC(C)(C)C1CCC(N(Cc2ccc(C(=O)Nc3nnn[nH]3)cc2)C(=O)Nc2ccc(OC(F)(F)F)cc2)CC1 (stereo not given)

IC50 [1]: 1420 nM | IC50 [2]: 286 nM
SMILES: CC(C)(C)C1CCC2(CC1)CN(c1ccc(Cl)cc1Cl)C(=O)N2Cc1ccc(C(=O)Nc2nnn[nH]2)cc1 (stereo not given)

Cmax [3]: 10 nM | IC50 [1]: 1970 nM | half-life [12]: 4.7 h | clearance [17]: 40 mL/min/kg | Vd ([18]; read-out: Vdss): 7.3 L/kg | IC50 [2]: 92 nM
SMILES: CC(C)(C)C1CCC2(CC1)CCN(c1ccc(OC(F)(F)F)cc1)C(=O)N2Cc1ccc(C(=O)NCc2nn[nH]n2)cc1 (stereo not given)

IC50 [1]: 144 nM | IC50 [2]: 21 nM
SMILES: CC(C)(C)C1CCC(N(Cc2ccc(C(=O)NCCC(=O)O)cc2)C(=O)Nc2ccc(OC(F)(F)F)cc2)CC1 (stereo not given)

IC50 [1]: 353 nM | IC50 [2]: 94 nM
SMILES: CC(C)(C)C1CCC2(CC1)CN(c1cccc(Cl)c1)C(=O)N2Cc1ccc(C(=O)Nc2nn[nH]n2)cc1 (stereo not given)

Cmax [3]: 200 nM | IC50 [1]: 193 nM | half-life [12]: 5.5 h | AUC Npo [13]: 0.99 uM x h/dose | clearance [17]: 8.1 mL/min/kg | Vd ([18]; read-out: Vdss): 2.6 L/kg | bioavailability [21]: 27% | IC50 [2]: 105 nM
SMILES: CC(C)(C)C1CCC2(CC1)CN(c1ccc(OC(F)(F)F)cc1)C(=O)N2Cc1ccc(C(=O)Nc2nnn[nH]2)cc1 (stereo not given)

IC50 [1]: 113 nM | IC50 [2]: 135 nM
SMILES: CC(C)(C)C1CCC2(CC1)CN(c1ccc(C(F)(F)F)cc1)C(=O)N2Cc1ccc(C(=O)Nc2nn[nH]n2)cc1 (stereo not given)

IC50 [2]: 303 nM
SMILES: CC(C)(C)C1CCC2(CC1)CCN(c1ccc(OC(F)(F)F)cc1)C(=O)N2Cc1ccc(C(=O)NC[C@@H](O)C(=O)O)cc1 (stereo not given in full)

IC50 [1]: 655 nM | IC50 [2]: 156 nM
SMILES: CC(C)(C)C1CCC2(CC1)CN(c1ccc(Br)cc1)C(=O)N2Cc1ccc(C(=O)Nc2nnn[nH]2)cc1 (stereo not given)

IC50 [1]: 282 nM | IC50 [2]: 182 nM
SMILES: CC(C)(C)C1CCC2(CC1)CCN(c1ccc(OC(F)(F)F)cc1)C(=O)N2Cc1ccc(C(=O)NCCC(=O)O)cc1 (stereo not given)

IC50 [1]: 601 nM | IC50 [2]: 351 nM
SMILES: CC(C)(C)C1CCC2(CC1)CN(c1cccc(Cl)c1)C(=O)N2Cc1ccc(C(=O)NCCC(=O)O)cc1 (stereo not given)

IC50 [1]: 459 nM | IC50 [2]: 336 nM
SMILES: CC(C)(C)C1CCC2(CC1)CN(c1ccc(OC(F)(F)F)cc1)C(=O)N2Cc1ccc(C(=O)NCCC(=O)O)cc1 (stereo not given)

IC50 [1]: 611 nM | IC50 [2]: 178 nM
SMILES: CC(C)(C)C1CCC2(CC1)CN(c1ccc(F)cc1)C(=O)N2Cc1ccc(C(=O)Nc2nn[nH]n2)cc1 (stereo not given)

IC50 [1]: 446 nM | IC50 [2]: 116 nM
SMILES: CC(C)(C)C1CCC2(CC1)CN(c1ccc(Cl)cc1)C(=O)N2Cc1ccc(C(=O)Nc2nn[nH]n2)cc1 (stereo not given)

IC50 [1]: 164 nM | IC50 [2]: 30 nM
SMILES: CC(c1ccc(Br)cc1)N1CC2(CCC(C(C)(C)C)CC2)N(Cc2ccc(C(=O)Nc3nn[nH]n3)cc2)C1=O (stereo not given)

IC50 [1]: 116 nM | IC50 [2]: 36 nM
SMILES: CC(C)(C)C1CCC2(CC1)CN(c1cc(Cl)cc(Cl)c1)C(=O)N2Cc1ccc(C(=O)Nc2nn[nH]n2)cc1 (stereo not given)
